Laboratory results: ChEMBL document CHEMBL1926577, “Novel 1,3,4-heterodiazole analogues: synthesis and in-vitro antitumor activity” (2012)

Assays:
Type in all cases: functional
[1] = test system: TK-10; assay: Growth inhibition of human TK10 cells at 10 uM after 48 hrs by coulter counter method; conditions: TK-10, 48 h, read-out: GI
Method in brief: (§1)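 NCI 60-cell-line panel, single dose. Compound dissolved first in DMSO, then diluted in phosphate-buffered saline so that every final dilution held under 1% DMSO. Duplicate wells received cells at 6 × 10⁴ cells/ml. Controls held PBS/DMSO at the same dilution. Plates were incubated 48 h at 37 °C under 5% CO₂. Cells were then diluted 10-fold in saline and counted on a Coulter counter, with counts corrected for the dilution. Results are given as percent growth inhibition.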

[2] = test system: ACHN; assay: Growth inhibition of human ACHN cells at 10 uM after 48 hrs by coulter counter method; conditions: read-out: GI; method in brief: as §1
[3] = test system: HT-29; assay: Growth inhibition of human HT-29 cells at 10 uM after 48 hrs by coulter counter method; conditions: HT-29, 48 h, read-out: GI; method in brief: as §1
[4] = test system: SR; assay: Growth inhibition of human SR cells at 10 uM after 48 hrs by coulter counter method; conditions: read-out: GI; method in brief: as §1
[5] = test system: SK-MEL-28; assay: Growth inhibition of human SK-MEL-28 cells at 10 uM after 48 hrs by coulter counter method; conditions: SK-MEL-28, 48 h, read-out: GI; method in brief: as §1
[6] = test system: UACC-257; assay: Growth inhibition of human UACC257 cells at 10 uM after 48 hrs by coulter counter method; conditions: UACC-257, 48 h, read-out: GI; method in brief: as §1
[7] = test system: RPMI-8226; assay: Growth inhibition of human RPMI8226 cells at 10 uM after 48 hrs by coulter counter method; conditions: RPMI-8226, 48 h, read-out: GI; method in brief: as §1
[8] = test system: NCI-H23; assay: Growth inhibition of human NCI-H23 cells at 10 uM after 48 hrs by coulter counter method; conditions: NCI-H23, 48 h, read-out: GI; method in brief: as §1
[9] = test system: MOLT-4; assay: Growth inhibition of human MOLT4 cells at 10 uM after 48 hrs by coulter counter method; conditions: MOLT-4, 48 h, read-out: GI; method in brief: as §1
[10] = test system: MDA-MB-435; assay: Growth inhibition of human MDA-MB-435 cells at 10 uM after 48 hrs by coulter counter method; conditions: MDA-MB-435, 48 h, read-out: GI; method in brief: as §1
[11] = test system: HCT-15; assay: Growth inhibition of human HCT15 cells at 10 uM after 48 hrs by coulter counter method; conditions: HCT-15, 48 h, read-out: GI; method in brief: as §1
[12] = test system: SK-MEL-2; assay: Growth inhibition of human SK-MEL-2 cells at 10 uM after 48 hrs by coulter counter method; conditions: SK-MEL-2, 48 h, read-out: GI; method in brief: as §1
[13] = test system: UACC-62; assay: Growth inhibition of human UACC62 cells at 10 uM after 48 hrs by coulter counter method; conditions: UACC-62, 48 h, read-out: GI; method in brief: as §1
[14] = test system: UO-31; assay: Growth inhibition of human UO31 cells at 10 uM after 48 hrs by coulter counter method; conditions: UO-31, 48 h, read-out: GI; method in brief: as §1
[15] = test system: A498; assay: Growth inhibition of human A498 cells at 10 uM after 48 hrs by coulter counter method; conditions: A498, 48 h, read-out: GI; method in brief: as §1
[16] = test system: Malme-3M; assay: Growth inhibition of human MALME-3M cells at 10 uM after 48 hrs by coulter counter method; conditions: read-out: GI; method in brief: as §1
[17] = test system: OVCAR-8; assay: Growth inhibition of human OVCAR8 cells at 10 uM after 48 hrs by coulter counter method; conditions: OVCAR-8, 48 h, read-out: GI; method in brief: as §1
[18] = test system: PC-3; assay: Growth inhibition of human PC3 cells at 10 uM after 48 hrs by coulter counter method; conditions: PC-3, 48 h, read-out: GI; method in brief: as §1
[19] = test system: SK-MEL-5; assay: Growth inhibition of human SK-MEL-5 cells at 10 uM after 48 hrs by coulter counter method; conditions: SK-MEL-5, 48 h, read-out: GI; method in brief: as §1
[20] = test system: EKVX; assay: Growth inhibition of human EKVX cells at 10 uM after 48 hrs by coulter counter method; conditions: read-out: GI; method in brief: as §1
[21] = test system: 786-0; assay: Growth inhibition of human 786-0 cells at 10 uM after 48 hrs by coulter counter method; conditions: 786-0, 48 h, read-out: GI; method in brief: as §1
[22] = test system: K562; assay: Growth inhibition of human K562 cells at 10 uM after 48 hrs by coulter counter method; conditions: K562, 48 h, read-out: GI; method in brief: as §1
[23] = test system: MDA-MB-468; assay: Growth inhibition of human MDA-MB-468 cells at 10 uM after 48 hrs by coulter counter method; conditions: MDA-MB-468, 48 h, read-out: GI; method in brief: as §1
[24] = test system: SNB-19; assay: Growth inhibition of human SNB19 cells at 10 uM after 48 hrs by coulter counter method; conditions: SNB-19, 48 h, read-out: GI; method in brief: as §1
[25] = test system: SN12C; assay: Growth inhibition of human SN12C cells at 10 uM after 48 hrs by coulter counter method; conditions: read-out: GI; method in brief: as §1
[26] = test system: IGROV-1; assay: Growth inhibition of human IGROV1 cells at 10 uM after 48 hrs by coulter counter method; conditions: IGROV-1, 48 h, read-out: GI; method in brief: as §1
[27] = test system: SF-295; assay: Growth inhibition of human SF295 cells at 10 uM after 48 hrs by coulter counter method; conditions: SF-295, 48 h, read-out: GI; method in brief: as §1
[28] = test system: NCI-H226; assay: Growth inhibition of human NCI-H226 cells at 10 uM after 48 hrs by coulter counter method; conditions: NCI-H226, 48 h, read-out: GI; method in brief: as §1
[29] = test system: BT-549; assay: Growth inhibition of human BT549 cells at 10 uM after 48 hrs by coulter counter method; conditions: BT-549, 48 h, read-out: GI; method in brief: as §1
[30] = test system: NCI/ADR-RES; assay: Growth inhibition of human NCI/ADR-RES cells at 10 uM after 48 hrs by coulter counter method; conditions: read-out: GI; method in brief: as §1
[31] = test system: NCI-H522; assay: Growth inhibition of human NCI-H522 cells at 10 uM after 48 hrs by coulter counter method; conditions: NCI-H522, 48 h, read-out: GI; method in brief: as §1
[32] = test system: A549; assay: Growth inhibition of human A549 cells at 10 uM after 48 hrs by coulter counter method; conditions: A549, 48 h, read-out: GI; method in brief: as §1
[33] = test system: SNB-75; assay: Growth inhibition of human SNB75 cells at 10 uM after 48 hrs by coulter counter method; conditions: SNB-75, 48 h, read-out: GI; method in brief: as §1
[34] = test system: M14; assay: Growth inhibition of human M14 cells at 10 uM after 48 hrs by coulter counter method; conditions: M14, 48 h, read-out: GI; method in brief: as §1
[35] = test system: NCI-H322M; assay: Growth inhibition of human NCI-H322M cells at 10 uM after 48 hrs by coulter counter method; conditions: read-out: GI; method in brief: as §1
[36] = test system: HL-60(TB); assay: Growth inhibition of human HL-60(TB) cells at 10 uM after 48 hrs by coulter counter method; conditions: HL-60, 48 h, read-out: GI
Method in brief: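 Single-dose screen on the NCI 60-line panel (leukemia subpanel). Compound is dissolved in DMSO and diluted in PBS, with final DMSO below 1%. Duplicate wells hold 6 × 10⁴ cells/ml at 37 °C, 5% CO₂, for 48 h. Cells are counted by Coulter counter after 10-fold saline dilution. Read-out is percent growth versus PBS/DMSO controls, expressed as % growth inhibition.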

[37] = test system: MCF7; assay: Growth inhibition of human MCF7 cells at 10 uM after 48 hrs by coulter counter method; conditions: MCF7, 48 h, read-out: GI; method in brief: as §1
[38] = test system: LOX IMVI; assay: Growth inhibition of human LOXIMVI cells at 10 uM after 48 hrs by coulter counter method; conditions: read-out: GI; method in brief: as §1
[39] = test system: CAKI-1; assay: Growth inhibition of human Caki1 cells at 10 uM after 48 hrs by coulter counter method; conditions: CAKI-1, 48 h, read-out: GI; method in brief: as §1
[40] = test system: HCT-116; assay: Growth inhibition of human HCT116 cells at 10 uM after 48 hrs by coulter counter method; conditions: HCT-116, 48 h, read-out: GI; method in brief: as §1
[41] = test system: KM12; assay: Growth inhibition of human KM12 cells at 10 uM after 48 hrs by coulter counter method; conditions: KM12, 48 h, read-out: GI; method in brief: as §1
[42] = test system: SF-268; assay: Growth inhibition of human SF268 cells at 10 uM after 48 hrs by coulter counter method; conditions: SF-268, 48 h, read-out: GI; method in brief: as §1
[43] = test system: T47D; assay: Growth inhibition of human T47D cells at 10 uM after 48 hrs by coulter counter method; conditions: read-out: GI; method in brief: as §1
[44] = test system: U-251; assay: Growth inhibition of human U251 cells at 10 uM after 48 hrs by coulter counter method; conditions: U-251, 48 h, read-out: GI; method in brief: as §1
[45] = test system: CCRF-CEM; assay: Growth inhibition of human CCRF-CEM cells at 10 uM after 48 hrs by coulter counter method; conditions: read-out: GI; method in brief: as §1

Molecule `O=C1N=C2OC(c3ccccc3)=NN2C1=O` has an inhibition of growth at 10 µM [1] of under 10%, an inhibition of growth at 10 µM [2] of under 10% and an inhibition of growth at 10 µM [3] of under 10%. The inhibition of growth at 10 µM [4] was under 10%, the inhibition of growth at 10 µM [5] was under 10% and the inhibition of growth at 10 µM [6] was 15.2%. For the same molecule, the inhibition of growth at 10 µM [7] was under 10%, the inhibition of growth at 10 µM [8] was under 10% and the inhibition of growth at 10 µM [9] was under 10%. The inhibition of growth at 10 µM [10] was under 10%, the inhibition of growth at 10 µM [11] was under 10% and the inhibition of growth at 10 µM [12] was under 10%. For the same molecule, the inhibition of growth at 10 µM [13] was under 10%, the inhibition of growth at 10 µM [14] was 20.5% and the inhibition of growth at 10 µM [15] was under 10%. It also gave an inhibition of growth at 10 µM [16] of under 10%, an inhibition of growth at 10 µM [17] of under 10% and an inhibition of growth at 10 µM [18] of under 10%. For the same molecule, the inhibition of growth at 10 µM [19] was under 10%, the inhibition of growth at 10 µM [20] was under 10% and the inhibition of growth at 10 µM [21] was under 10%. The inhibition of growth at 10 µM [22] was under 10%, the inhibition of growth at 10 µM [23] was under 10% and the inhibition of growth at 10 µM [24] was under 10%. It also gave an inhibition of growth at 10 µM [25] of under 10%, an inhibition of growth at 10 µM [26] of under 10% and an inhibition of growth at 10 µM [27] of under 10%. It also gave an inhibition of growth at 10 µM [28] of under 10%, an inhibition of growth at 10 µM [29] of under 10% and an inhibition of growth at 10 µM [30] of under 10%. It also gave an inhibition of growth at 10 µM [31] of under 10%, an inhibition of growth at 10 µM [32] of under 10% and an inhibition of growth at 10 µM [33] of under 10%. It also gave an inhibition of growth at 10 µM [34] of under 10%, an inhibition of growth at 10 µM [35] of 12.5% and an inhibition of growth at 10 µM [36] of under 10%. It also gave an inhibition of growth at 10 µM [37] of under 10%, an inhibition of growth at 10 µM [38] of under 10% and an inhibition of growth at 10 µM [39] of under 10%. The inhibition of growth at 10 µM [40] was under 10%, the inhibition of growth at 10 µM [41] was under 10% and the inhibition of growth at 10 µM [42] was under 10%. For the same molecule, the inhibition of growth at 10 µM [43] was under 10%, the inhibition of growth at 10 µM [44] was under 10% and the inhibition of growth at 10 µM [45] was under 10%.
